Test results: ChEMBL document CHEMBL3992522, “Antileishmanial Activity of Pyrazolopyridine Derivatives and Their Potential as an Adjunct Therapy with Miltefosine” (J Med Chem, 2017)
Calls of active or inactive are those of the source. The calls are words filed in the database; no cut-off is given here.

Columns and labels:
Leishmania donovani [1] = test: Antileishmanial activity against Leishmania donovani MHOM/IN/80/DD8 promastigote forms harboring luciferase gene at 50 uM after 72 hrs by Steady-Glo reagent based luminescence assay relative to control; format: functional; conditions: MHOM/IN/80/DD8, 72 h, read-out: GI
In short: (§1)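 Exponential-phase Dd8-Luc promastigotes at 1×10^6/mL in M199 with 10% FBS, 24 °C, given 50 and 25 µM for 72 h. Vehicle 0.1% DMSO. Steady-Glo added 1:1, luminescence (RLU) read. IC50 from four-parameter Hill regression, derived only where inhibition exceeded 90%. Means of at least three independent experiments.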

Leishmania donovani [2] = test: Antileishmanial activity against Leishmania donovani MHOM/IN/80/DD8 amastigote forms harboring luciferase gene infected in mouse J774 cells at 25 uM after 72 hrs by Steady-Glo reagent based luminescence assay relative to control; format: functional; conditions: MHOM/IN/80/DD8, J774, 72 h, read-out: GI
In short: (§2)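 Stationary-phase luciferase-expressing Dd8 promastigotes infected into J774 macrophages (4×10^4/mL seeded, 24 h, 37 °C, 5% CO2) at 1:8 macrophage:parasite for 24 h. Non-internalised parasites washed off. Compounds added at 50 and 25 µM in RPMI/10% FBS for 72 h. Lysis with Steady-Glo luciferin reagent plus PBS, luminescence read. Inhibition relative to untreated infected controls.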

Leishmania donovani [3] = test: Antileishmanial activity against Leishmania donovani MHOM/IN/80/DD8 amastigote forms harboring luciferase gene infected in mouse J774 cells at 50 uM after 72 hrs by Steady-Glo reagent based luminescence assay relative to control; format: functional; conditions: MHOM/IN/80/DD8, J774, 72 h, read-out: GI; in short: as §2
Leishmania donovani [4] = test: Antileishmanial activity against Leishmania donovani MHOM/IN/80/DD8 promastigote forms harboring luciferase gene after 72 hrs by Steady-Glo reagent based luminescence assay; format: functional; conditions: MHOM/IN/80/DD8, 72 h; in short: as §1
[5] = Cytotoxicity against African green monkey Vero cells assessed as reduction in cell viability after 72 hrs by MTT assay; format: cell-based; conditions: chlorocebus sabaeus
In short: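 Vero and J774 cells seeded at 1×10^5 per well for 24 h, then exposed 72 h to seven two-fold dilutions from 500 to 7.81 μM. MTT solution (5 mg/mL stock) added for 2 h at 37 °C, formazan dissolved in DMSO and read at 540 nm. CC50 derived by the Huber and Koella method.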

Leishmania donovani [6] = test: Antileishmanial activity against Leishmania donovani MHOM/IN/80/DD8 promastigote forms harboring luciferase gene at 6.25 to 12.5 uM up to 4 days by Steady-Glo reagent based luminescence assay; format: functional
In short: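 Log-phase luciferase promastigotes at 1.0×10^6 at 24 °C, pH 7.4, given two-fold dilutions from 200 to 6.25 µM. RLU in lysed cultures measured daily for up to 4 days to plot growth curves. Three independent experiments.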

Leishmania donovani [7] = test: Antileishmanial activity against Leishmania donovani MHOM/IN/80/DD8 amastigote forms harboring luciferase gene infected in mouse J774 cells at 6.25 to 12.5 uM up to 4 days by Steady-Glo reagent based luminescence assay; format: functional, cell-based
In short: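 Infected J774 macrophages held at 37 °C with two-fold dilutions from 200 to 6.25 µM. Intracellular amastigote growth followed by luciferase activity in lysed macrophages, expressed as RLU, over time. Three independent experiments.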

Leishmania donovani [8] = test: (§3) Antileishmanial activity against Leishmania donovani amastigote forms infected in Balb/c mouse assessed as inhibition of parasitic burden in spleen at 50 mg/kg, ip administered for 5 consecutive days measured up to 7 weeks post treatment by Giemsa staining based assay; format: functional, organism-based
Leishmania donovani [9] = test: as §3, with “25” for “50”, “ip co-treated with 5 mg/kg, po miltefosine” for “ip”, “on day 4 and” for “up to”, “7” for “7 weeks”, “post last” for “post”, “assay relative to control” for “assay”; format: functional
In short: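 Combination study with seven groups of 5 infected BALB/c mice, including vehicle (8% DMSO i.p.), infected untreated and miltefosine-alone groups. Treatment daily for 5 days, test compound i.p. and miltefosine orally. Mice killed on days 4 and 7 post-treatment; liver and spleen parasite load counted on Giemsa-stained stamp smears and expressed as LDU relative to infected untreated mice. Mean ± SD, n = 5, three independent experiments.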

Mus musculus [10] = test: Toxicity in Balb/c mouse infected with Leishmania donovani amastigote forms assessed as changes in body weight at 12.5 to 200 mg/kg, ip administered for 5 consecutive days; format: organism-based; conditions: in vivo
In short: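 L. donovani-infected BALB/c mice (15-day infection, 5 per group) dosed for five consecutive days: test compound 12.5–200 mg/kg i.p. in 8% DMSO, miltefosine orally in TDW, alone or in combination. Body weight followed after treatment.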

Mus musculus [11] = test: Toxicity in Balb/c mouse infected with Leishmania donovani amastigote forms assessed as changes in body weight at 12.5 to 200 mg/kg, ip co-treated with 5 to 25 mg/kg, po miltefosine for 5 consecutive days; format: organism-based; conditions: in vivo
Mus musculus [12] = test: Decrease in IL-10 level in Balb/c mouse splenocytes infected with Leishmania donovani amastigote forms at 25 mg/kg, ip co-treated with 5 mg/kg, po miltefosine administered for 5 consecutive days measured on day 7 post last treatment by sandwich ELISA relative to control; format: functional
In short: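 Splenocytes (2×10^6) from treated infected BALB/c mice taken on day 4 or 7 post-treatment. Cultured in phenol-red-free RPMI 1640 with 5 μg/mL soluble L. donovani antigen for 72 h at 37 °C, 5% CO2. Supernatant cytokines measured by sandwich ELISA against a standard curve. Mean ± SD, n = 5 mice per group, three independent experiments.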

Leishmania donovani [13] = test: Induction of apoptosis in Leishmania donovani MHOM/IN/80/DD8 promastigote forms assessed as late apoptotic cells at IC50 after 48 hrs by Annexin V-FITC/propidium iodide staining based flow cytometry (reference value: 0.86%); format: functional
Leishmania donovani [14] = test: Induction of apoptosis in Leishmania donovani MHOM/IN/80/DD8 promastigote forms assessed as early apoptotic cells at 50 uM after 48 hrs by Annexin V-FITC/propidium iodide staining based flow cytometry (reference value: 7.41%); format: functional
Mus musculus [15] = test: Increase in iNOS-mediated NO generation in Balb/c mouse splenocytes infected with Leishmania donovani amastigote forms at 50 mg/kg, ip for 5 consecutive days measured on day 4 and 7 post last treatment followed by soluble Leishmania donovani promastigote antigen-stimulation for 72 hrs by Griess assay relative to control; format: functional
In short: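 Splenocytes from treated infected BALB/c mice (5-day regimen, i.p. test compound, oral miltefosine; n = 5) isolated day 4 and day 7 post-treatment. Cultured in phenol red-free RPMI 1640 with 5 μg/mL SLA for 72 h at 37 °C, 5% CO2. Supernatant nitrite measured by Griess assay at 540 nm against a sodium nitrite standard curve.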

Leishmania donovani [16] = test: Induction of apoptosis in Leishmania donovani MHOM/IN/80/DD8 promastigote forms assessed as cell rounding at IC50 after 48 hrs by propidium iodide staining based fluorescent microscopic method; format: functional
Leishmania donovani [17] = test: Induction of mitochondrial membrane potential loss in Leishmania donovani MHOM/IN/80/DD8 promastigote forms at 50 uM after 6 hrs by JC-1 staining based flow cytometry (reference value: 5.02%); format: functional
Leishmania donovani [18] = test: Induction of mitochondrial membrane potential loss in Leishmania donovani MHOM/IN/80/DD8 promastigote forms at 50 uM after 12 hrs by JC-1 staining based flow cytometry (reference value: 5.02%); format: functional

## COc1ccc(C2C3=C(CCC3=O)Nc3c2c(-c2c[nH]c4ccccc24)nn3-c2ccc(Cl)c(Cl)c2)cc1OC (stereo not drawn)
Leishmania donovani [1]
  inhibition of growth at 50 µM: 93.3%
Leishmania donovani [2]
  inhibition of growth at 25 µM: 96.8%
Leishmania donovani [3]
  inhibition of growth at 50 µM: 97.3%
Leishmania donovani [4]
  IC50: 7.19 µM
[5]
  CC50 at 72 h: 438 µM
Leishmania donovani [6]
  Activity: Active
Leishmania donovani [7]
  Activity: Active
Leishmania donovani [8]
  inhibition: Active
Leishmania donovani [9]
  inhibition (INH): >97%
Mus musculus [10]
  Activity: Non-Toxic
Mus musculus [11]
  Activity: Non-Toxic
Mus musculus [12]
  inhibition (INH): 94%
Leishmania donovani [13]
  Activity: 21%
Leishmania donovani [14]
  Activity: 11.6%
Mus musculus [15]
  fold change (FC): 4.7
Leishmania donovani [16]
  Activity: Active
Leishmania donovani [17]
  Activity: 15.2%
Leishmania donovani [18]
  Activity: 32.9%
